Source: PubChem BioAssay
SENP8 block-1: blocks human SENP8 cleavage of Nedd8 substrate; recombinant SENP8, Nedd8 substrate fluorescence; inhibition, % at 20 µM; Q96LD8; AID 602440; 360,000 tested, 0.64% active; in the data active means inhibition mostly above about 40%, no sharp cut-off; inactive means mostly below about 27%
Platelet DG rel: modulates dense granule release in human platelets | human platelet-rich plasma, SFLLRN dense granule ATP release, luminescence | 300,000 tested, 0.22% active | inhibition, %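 (compounds screened at 7.5 µM in platelet-rich plasma)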 | AID 1663;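 active means mean replicate score, as percent of positive control, at or above 50; inconclusive means mean below 50 but at least one replicate at or above 50; inactive means mean and every replicate below 50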
SENP1 inh: SENP1 (human) catalytic domain inhibition | recombinant SENP1 catalytic domain, CyPet-SUMO1-YPet FRET cleavage | inhibition, % at 10 µM | 360,000 tested, 0.21% active;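 active means inhibition at least 30% at 10 µM, raw YFP signal under a set limit, fluorescence ratio 0.5 to 1.5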;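 further: 0% = enzyme with DMSO and 100% = no enzyme wells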
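Material – human SENP1 catalytic domain · Input – SENP1 enzyme, 20 pM final · Compound dosing – single concentration of 10 µM compound, 0.5% DMSO final · Timing – enzyme reaction for 50 min at room temperature, dark · Measured by – FRET fluorescence in CFP and YFP emission channels · Control set – no-enzyme wells low, DMSO-plus-enzyme wells high control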
SENP7 inh: blocks the human protease SENP7; Q9BQF6; recombinant SENP7, Z-RLRGG-aminoluciferin luminescence, 40 min; inhibition, % at 5 µM; 330,000 tested, 1.5% active;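 active means inhibition above about 50% at the single test dose, limit read from the data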;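 further: plate controls were DMSO with enzyme for no effect and no enzyme buffer wells for full effect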
SENP8 block-2: blocks the human protease SENP8; purified SENP8, Z-RLRGG-aminoluciferin cleavage, luminescence; inhibition, % at 10 µM; 330,000 tested, 1.2% active; AID 2540; in the data active means inhibition above about 50%
SENP6 inh: blocks the human protease SENP6; Recombinant SENP6 catalytic domain, aminoluciferin luminescence; inhibition, % at 10 µM; 330,000 tested, 1.8% active; AID 2599;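 active means inhibition above about 50% at the single tested dose, limit read from the data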;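 further: plate controls were DMSO wells with enzyme for no effect and DMSO wells lacking enzyme for full effect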
Target sequence (Q9GZR1 628-1112 limits assumed): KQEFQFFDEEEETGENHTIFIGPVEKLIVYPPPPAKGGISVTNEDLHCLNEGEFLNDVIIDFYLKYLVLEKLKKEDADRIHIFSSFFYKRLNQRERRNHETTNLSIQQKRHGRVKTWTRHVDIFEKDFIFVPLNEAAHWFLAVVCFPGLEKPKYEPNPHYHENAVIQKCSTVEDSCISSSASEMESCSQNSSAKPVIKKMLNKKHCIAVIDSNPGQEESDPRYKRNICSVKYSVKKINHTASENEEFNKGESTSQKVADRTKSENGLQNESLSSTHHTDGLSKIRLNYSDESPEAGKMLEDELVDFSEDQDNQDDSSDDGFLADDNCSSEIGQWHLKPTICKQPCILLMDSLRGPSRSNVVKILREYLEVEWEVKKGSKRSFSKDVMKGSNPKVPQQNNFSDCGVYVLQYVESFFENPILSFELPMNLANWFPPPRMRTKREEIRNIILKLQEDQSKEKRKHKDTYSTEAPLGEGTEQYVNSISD
SENP8 confirm: confirmation of human SENP8 protease inhibitors; Recombinant SENP8, Z-RLRGG-aminoluciferin luminescence, 60 min; inhibition, % at 12.5 µM; shares compounds with SENP7 inh; 6,200 tested, 40% active;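 active means mean inhibition across replicates above about 50%, limit read from the data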
SENP6 conf: confirmation of human SENP6 protease inhibitors. inhibition, % at 12.5 µM. AID 488915. shares compounds with SENP7 inh. 6,200 tested, 58% active. recombinant SENP6, Z-RLRGG-aminoluciferin luminescence
SENP7 confirm: confirmation of human SENP7 protease inhibitors; shares compounds with SENP7 inh; inhibition, % at 12.5 µM; 6,200 tested, 69% active; recombinant SENP7, Z-RLRGG-aminoluciferin luminescence, 40 min
Casp3 select: caspase-3 inhibition (SENP selectivity assay); shares compounds with SENP7 inh; purified caspase-3, Z-DEVD-aminoluciferin luminescence, 60 min; inhibition, % at 12.5 µM; 6,200 tested, 60% active;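 active means mean inhibition above about 50%, limit read from the data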;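 further: plate controls were enzyme with DMSO for no effect and wells without caspase-3 for full effect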
Target sequence (P42574 28-227 limits assumed): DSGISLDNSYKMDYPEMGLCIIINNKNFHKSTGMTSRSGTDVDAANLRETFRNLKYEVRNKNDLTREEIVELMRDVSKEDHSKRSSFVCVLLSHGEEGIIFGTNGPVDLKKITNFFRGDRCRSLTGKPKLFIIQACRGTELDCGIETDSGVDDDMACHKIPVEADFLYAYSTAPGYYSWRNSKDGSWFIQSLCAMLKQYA
SENP luc ctr: luminescence interference (SENP counter-screen); shares compounds with SENP7 inh; Pre-incubated SENP8/Z-RLRGG-aminoluciferin, luciferase luminescence interference; inhibition, % at 12.5 µM; 6,200 tested, 39% active; AID 488919;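 active means mean inhibition above about 50% when retested at one dose, limit read from the data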;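 further: plate controls were DMSO wells with completed reaction for no effect and substrate without enzyme for full effect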
An asterisk follows results filed as active; u = inconclusive; x = no result given. Rows were chosen to be rich in hits. Some 2.6% of all compounds tested hit in one or more screens of this group.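 How the source made its calls, unless noted: active means mean inhibition above about 50% in the one-dose retest (limit read from the data); inactive means the rest.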

SMILES | SENP8 block-1 | Platelet DG rel | SENP1 inh | SENP7 inh | SENP8 block-2 | SENP6 inh | SENP8 confirm | SENP6 conf | SENP7 confirm | Casp3 select | SENP luc ctr
O=C1N(c2ccccc2)CCN1c1ccccc1 | 21.6 | 0.0 | -0.3 | 88.5* | 69.7* | 83.3* | 24.8 | 9.7 | -5.7 | -1.8 | -0.3
CCC(=O)Nc1sc(C(=O)Nc2ccccc2F)c(C)c1C(=O)OC | 9.4 | -2.8 | -2.7 | -1.3 | 3.6 | 6.2 | x | x | x | x | x
S=C(Nc1ccc2nsnc2c1)N1CCCCCC1 | -149.4 | 4.8 | -28.4 | 53.0* | 89.4* | 92.8* | 19.7 | 29.9 | 16.8 | 45.8 | 57.9*
Clc1ncccc1-c1nnn(-c2ccccc2)n1 | 9.9 | 4.8 | 2.7 | 89.1* | 86.4* | 90.8* | 88.5* | 89.8* | 99.0* | 92.2* | 87.6*
CSCCC(NC(=O)c1ccc([N+](=O)[O-])cc1Cl)C(=O)OCC(=O)N(C)C (centres undefined) | 12.9 | -5.7 | 1.1 | -2.7 | -13.6 | -39.9 | x | x | x | x | x
C=CCN(CC=C)C(=S)Nc1ccc2nsnc2c1 | -211.3 | -3.0 | -23.9 | 26.1 | 45.8 | 74.9* | 3.6 | 15.2 | 9.5 | 10.9 | 10.1
CC(C)c1ccc2oc(-c3cc(N)ccc3O)nc2c1 | -115.0 | 24.7 | 18.9 | 86.1* | 90.7* | 94.1* | 44.3 | 91.4* | 93.9* | 69.7* | 20.2
COc1ccc(/C=C/c2c(-c3ccccc3OC)sc3ccccc23)cc1OC | -494.2 | x | -11.5 | -5.6 | 5.6 | 6.0 | x | x | x | x | x
COc1ccc(NC(=O)/C(C#N)=C/c2ccc(Br)o2)cc1 | 26.8 | 6.2 | 2.6 | 65.6* | -3.3 | -1.9 | -8.0 | -7.3 | 4.1 | 4.3 | -3.3
Cc1cccc(/C=N/NC(=O)Cc2ccc(Cl)cc2)c1O | -18.7 | 1.6 | 1.4 | -1.0 | 16.2 | -20.3 | x | x | x | x | x
CC(C)=CC(=O)Nc1ccccc1C(N)=O | 2.4 | 1.7 | 0.1 | 1.5 | -3.1 | -30.9 | x | x | x | x | x
O=C(Nc1ccc(F)cc1F)c1ccc(-n2cccn2)nc1 | 27.4 | -4.9 | 1.7 | -3.5 | -7.8 | -42.2 | x | x | x | x | x
COCn1c(-c2ccc(OC)cc2)nc2ccccc21 | -15.1 | -0.8 | 1.1 | 53.1* | 25.8 | 58.7* | 55.2* | 53.1* | 86.1* | 81.1* | 63.3*
Cn1c(=NC(=O)c2ccc(S(=O)(=O)N3CCCc4ccccc43)cc2)sc2cc(S(C)(=O)=O)ccc21 | -85.9 | -11.2 | 3.5 | 4.9 | 9.5 | 7.3 | x | x | x | x | x
CCOC(=O)C1=C(COC(=O)c2cccc(N(C)C)c2)NC(=O)NC1C (centres undefined) | -160.6 | 9.2 | 0.6 | 2.5 | 10.8 | 0.4 | x | x | x | x | x
O=C(c1ccccc1)c1nnc(-c2ccncc2)o1 | 27.9 | -28.3 | 3.0 | 56.6* | 43.7 | 57.9* | 67.7* | 63.7* | 86.5* | 88.2* | 56.8*
O=C(O)c1ccc(N/N=C/c2cccc(F)c2)cc1 | -63.7 | 31.9 | -29.0 | 84.3* | 97.2* | 100.2* | 99.6* | 100.2* | 103.5* | 98.0* | 98.6*
COc1ccc(-c2csc3ncnc(Nc4ccc(O)cc4)c23)cc1 | 4.9 | 4.0 | -3.1 | -0.6 | -14.3 | -1.8 | x | x | x | x | x
COc1ccc(N=Nc2c(C)[nH][nH]c2=O)cc1 | 30.9 | 3.5 | 7.7 | 63.6* | 35.5 | 69.4* | 50.0* | 52.1* | 83.5* | 79.7* | 52.9*
CS(=O)(=O)c1ccc2nc(NC(=O)Nc3ccccc3F)sc2c1 | -6.6 | -1.8 | 0.1 | 71.9* | 5.9 | 32.7 | -6.9 | -1.7 | 0.7 | 4.7 | -3.1
COc1ccc(/C=C(\C#N)c2cc(OC)c(OC)cc2[N+](=O)[O-])cc1 | -64.2 | 14.6 | -1.2 | 6.9 | -0.2 | -18.1 | x | x | x | x | x
Fc1cccc(/C=N/Nc2nncc3ccccc23)c1 | 19.1 | 23.8 | 3.7 | 95.5* | 89.8* | 92.2* | 78.2* | 94.1* | 98.2* | 88.6* | 60.8*
Cc1cccc(/C=N/NC(=O)c2cccc([N+](=O)[O-])c2)n1 | 15.2 | 4.9 | 0.5 | -10.5 | 1.6 | -2.0 | x | x | x | x | x
Fc1ccc(OCCOCCN2CCCC2)cc1 | 3.4 | 1.2 | -0.7 | -0.5 | 1.2 | -24.7 | x | x | x | x | x
Cc1cccc(NC(=O)CSCC(=O)Nc2ccc(S(=O)(=O)N3CCCCC3)cc2)c1 | 9.6 | x | -1.2 | 6.4 | 1.1 | -10.6 | x | x | x | x | x
SMILES | SENP8 block-1 | Platelet DG rel | SENP1 inh | SENP7 inh | SENP8 block-2 | SENP6 inh | SENP8 confirm | SENP6 conf | SENP7 confirm | Casp3 select | SENP luc ctr
Cc1ccc(S/C=C\C(=O)c2ccccc2)cc1 | 15.3 | 20.2 | 1.0 | 92.4* | 81.7* | 86.8* | 5.9 | 90.1* | 79.2* | 64.5* | 55.3*
COc1cccc(NC(=O)C2(C)CCN2Cc2ccc(OC)c3ccccc23)c1 (centres undefined) | 12.8 | x | 1.9 | x | x | x | x | x | x | x | x
Cc1nc(SCc2ccccc2)c2oc3ccccc3c2n1 | 16.1 | 0.5 | 1.3 | 6.0 | -8.7 | 1.9 | x | x | x | x | x
Cn1c2ccccc2c(=O)c2cc(C#Cc3ccccn3)ccc21 | -464.8 | 6.9 | -27.5 | 81.9* | 83.4* | 87.9* | 19.1 | 30.6 | 19.8 | 49.7 | 8.1
Cc1cc(C)c(S(=O)(=O)NCc2cccnc2)cc1C | 10.3 | -6.3 | 1.8 | 11.2 | 0.2 | -12.9 | x | x | x | x | x
Cc1nn2c(NCCOCCO)c3c(nc2c1-c1ccccc1)CCC3 | -237.0 | 2.5 | 3.5 | -8.2 | -8.1 | -6.4 | x | x | x | x | x
O=C(N/N=C1\CCCc2ccccc21)c1ccccc1Cl | 6.1 | 9.0 | 0.9 | 3.9 | -1.0 | 18.1 | x | x | x | x | x
Cc1oc2c(c1C(=O)O)C(=O)c1ccccc1C2=O | 44.9* | 1.1 | 17.9 | 18.1 | 29.8 | 63.5* | 11.8 | 51.7* | 30.0 | 51.3* | 17.7
CC1CCN(CCc2nc3cc(NC(=O)C(C)C)ccc3n2C)CC1 | 12.9 | 7.0 | 0.0 | 2.2 | -0.7 | -7.6 | x | x | x | x | x
COC(=O)/N=C(/Cc1ccc(OC)cc1)c1ccc(OC)cc1 | 5.8 | 4.8 | 2.2 | 94.1* | 92.1* | 95.7* | 97.0* | 97.3* | 102.2* | 96.4* | 89.9*
Cc1ccc2c(c1)c(=O)c1c3n2CCN(C(=O)CCl)C3CC1 (centres undefined) | -179.4 | 2.9 | -17.0 | 31.1 | 26.8 | 50.4* | 24.2 | 59.7* | 17.1 | 4.6 | -4.3
O=C(O/N=C1/CCCc2occc21)c1ccccc1 | 25.0 | 0.4 | 3.7 | 94.6* | 84.0* | 88.6* | -19.9 | 84.2* | 98.5* | 91.7* | 53.8*
CCCc1cc(=O)[nH]c(SCC(=O)c2ccc3c(c2)NC(=O)CO3)n1 | 7.9 | 3.1 | 2.6 | 6.3 | 0.4 | 98.0* | -15.4 | -10.5 | -12.0 | -4.1 | -9.3
CCCN1CCc2c(sc(NC(=O)c3ccc(S(=O)(=O)N4CCCC4)cc3)c2C(N)=O)C1 | -234.1 | 5.2 | -26.8 | -4.1 | -2.1 | 1.8 | x | x | x | x | x
